Experimental findings from ChEMBL document CHEMBL3352186, “Modification and biological evaluation of thiazole derivatives as novel inhibitors of metastatic cancer cell migration and invasion” (J Med Chem, 2014) are described below.

Test [1] has as its system MDA-MB-231. Kind of test: Antimigratory activity in human MDA-MB-231 cells after 24 hrs using transwell system by light microscopy. It counts as functional, cell-based. Conditions: MDA-MB-231, 24 h. A digest of the protocol: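 Transwell chambers: 2.5×10^4 cells in serum-free, phenol red-free medium in the upper chamber, with DMEM + 5% FBS below as chemoattractant. Compounds at 10^-8, 10^-7, 10^-6 and 10^-5 M, with 0.1% DMSO vehicle, for 24 h. Membranes were scrubbed, formalin-fixed, methanol-permeabilized and stained with 0.1% crystal violet. Migrated cells were counted by light microscopy per 100× field as % of vehicle. IC50 is the concentration giving 50% migration inhibition.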

Test [2] has as its system MDA-MB-231. In words: Cytotoxicity against human MDA-MB-231 cells assessed as survival at 1 uM after 5 days. Conditions: MDA-MB-231, 120 h, read-out: Survival. The test is classed as functional.
In test [3] the test system is MDA-MB-231. Kind of test: Antiinvasive activity in human MDA-MB-231 cells at 10 uM after 24 hrs by matrigel assay. Conditions: MDA-MB-231, 24 h. It counts as functional. A digest of the protocol: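 Cells serum-starved 24 h, trypsinized and resuspended in medium with DMSO or compound; 2.5×10^4 cells/well seeded on Matrigel-coated inserts. Bottom well held 10% FBS medium with DMSO or 10 μM compound. After 24 h, non-invaded cells were scrubbed off and invaded cells fixed (4% formaldehyde, 10 min, RT), stained with 0.04% crystal violet and counted at 100× in five random fields. Result is % invasion relative to DMSO.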

One may read the IC50 as the midpoint of a concentration-inhibition curve. As a reminder, the inhibition is how much of the control response was suppressed. Low values mean a response near the control, high ones a response far below the control.

Some results are limits rather than exact numbers.

As for `C#CCn1c(-c2ccc(C)cc2C)cs/c1=N\C(=O)c1ccccc1`, 3890 nM corresponded to half-maximal inhibition in the test on MDA-MB-231 [1] (IC50). In the test with MDA-MB-231 [2], the viability at 1 µM is 70.2%.
The like results for `Cn1c(-c2cccc(Br)c2)cs/c1=N\C(=O)c1ccccc1` were, in that order, 302 nM and 94.4%.
The like results for `COc1cc(-c2csc(NC(=O)c3ccc(Cl)cc3)n2)cc(OC)c1OC` were, in that order, above 25000 nM and 85.6%.
In the test on MDA-MB-231 [1], `C=CCn1c(-c2ccc(C)cc2C)cs/c1=N\C(=O)c1ccccc1` came in with an IC50 of 456 nM. The viability at 1 µM in the test on MDA-MB-231 [2] was determined as 115%.
In the same order, the values of `COc1cc(-c2cs/c(=N\C(=O)c3ccc(Cl)cc3)n2C)cc(OC)c1OC` are 758 nM and 77.6%.
Compound `CCCn1c(-c2ccc(C)cc2C)cs/c1=N\C(=O)c1ccccc1` displayed an IC50 in the test with MDA-MB-231 [1] of 292 nM. In addition, the viability at 1 µM in the test on MDA-MB-231 [2] was determined as 85%.
The like results for `Cc1s/c(=N\C(=O)c2ccccc2)n(C)c1-c1ccccc1` were, in that order, 197 nM and 68.4%.
In the same order, the values of `O=C(Nc1nc(-c2cccc(Cl)c2)cs1)c1ccccc1` are 123 nM and 71.4%.
In the same order, the values of `CN(C(=O)c1ccccc1)c1nc(-c2ccccc2Cl)cs1` are 41.6 nM and 88.9%.
The compound `CCCCn1c(-c2ccc(C)cc2C)cs/c1=N\C(=O)c1ccccc1` gave an IC50 with MDA-MB-231 [1] of 196 nM. Moreover, the viability at 1 µM in the test with MDA-MB-231 [2] is 70.4%.
The like results for `COc1ccc(C(=O)N(C)c2nc(-c3cc(OC)c(OC)c(OC)c3)cs2)cc1OC` were, in that order, above 25000 nM and 102%.
For the compound `Cc1ccc(-c2cs/c(=N\S(=O)(=O)c3ccccc3)n2C)c(C)c1`, the IC50 in the test with MDA-MB-231 [1] was 1460 nM. The viability at 1 µM in the test with MDA-MB-231 [2] is 92.4%.
The like results for `COc1ccc(C(=O)/N=c2\scc(-c3cc(OC)c(OC)c(OC)c3)n2C)cc1` were, in that order, 8040 nM and 106%.
In the same order, the values of `COc1ccc(C(=O)Nc2nc(-c3cc(OC)c(OC)c(OC)c3)cs2)cc1OC` are above 25000 nM and 87.3%.
In the same order, the values of `Cc1ccc(-c2csc(N(C)S(=O)(=O)c3ccccc3)n2)c(C)c1` are above 25000 nM and 117%.
`CCCn1c(-c2ccccc2)cs/c1=N\C(=O)c1ccccc1` had an IC50 in the test with MDA-MB-231 [1] of 657 nM. Also, the viability at 1 µM with MDA-MB-231 [2] worked out at 100%.
With `COc1cc(-c2csc(NC(=O)c3ccccc3)n2)cc(OC)c1OC`, the IC50 in the test with MDA-MB-231 [1] was above 50000 nM. In addition, the viability at 1 µM with MDA-MB-231 [2] is 95%.
`CCN(C(=O)c1ccccc1)c1nc(-c2ccccc2)cs1` gave an IC50 with MDA-MB-231 [1] of 533 nM. For the same compound, the viability at 1 µM in the test on MDA-MB-231 [2] stood at 129%.
`Cc1ccc(-c2csc(NS(=O)(=O)c3ccccc3)n2)c(C)c1` gave an IC50 in the test on MDA-MB-231 [1] of 11000 nM. Further, in the test on MDA-MB-231 [2], the viability at 1 µM turned out to be 137%.
In the test on MDA-MB-231 [1], `COc1ccc(C(=O)N(C)c2nc(-c3cc(OC)c(OC)c(OC)c3)cs2)c(OC)c1` gave an IC50 of 5040 nM. For the same compound, in the test on MDA-MB-231 [2], the viability at 1 µM came out at 119%.
Regarding `COc1cc(-c2cs/c(=N\C(=O)c3ccccc3)n2C)cc(OC)c1OC`, the IC50 with MDA-MB-231 [1] amounted to 1070 nM. For the same compound, the viability at 1 µM with MDA-MB-231 [2] turned out to be 88.4%.
In the same order, the values of `Cc1ccc(-c2cnc(NC(=O)c3ccccc3)s2)cc1` are 308 nM and 55.6%.
Take `COc1ccccc1C(=O)Nc1nc(-c2cc(OC)c(OC)c(OC)c2)cs1`: the IC50 in the test with MDA-MB-231 [1] came to 8500 nM. Further, in the test with MDA-MB-231 [2], the viability at 1 µM stood at 104%.
In the same order, the values of `Cn1c(-c2ccccc2Cl)cs/c1=N\C(=O)c1ccccc1` are 268 nM and 72.2%.
The like results for `CN(C(=O)c1ccccc1)c1nc(-c2cccc(Br)c2)cs1` were, in that order, 437 nM and 104%.
As for `COc1cc(-c2csc(NC(=O)c3cccc(OC)c3OC)n2)cc(OC)c1OC`, in the test with MDA-MB-231 [1], the half-inhibitory concentration (IC50) came to 15000 nM. Also, the viability at 1 µM in the test on MDA-MB-231 [2] was determined as 90.1%.
In the case of `Cc1ccc(-c2cs/c(=N\C(=O)c3ccccc3)n2C)c(C)c1`, half-maximal inhibition in the test on MDA-MB-231 [1] (IC50) was put at 218 nM. In the test with MDA-MB-231 [2], the viability at 1 µM is 101%. In the test with MDA-MB-231 [3], this compound showed an inhibition at 10 µM above 50%.
In the test on MDA-MB-231 [1], `Cc1sc(NC(=O)c2ccccc2)nc1-c1ccccc1` had an IC50 above 25000 nM. In the test with MDA-MB-231 [2], the viability at 1 µM was determined as 99%.
The like results for `O=C(Nc1nc(-c2ccccc2Cl)cs1)c1ccccc1` were, in that order, 15000 nM and 102%.
Regarding `COc1cc(-c2csc(N(C)C(=O)c3cccc(OC)c3OC)n2)cc(OC)c1OC`, inhibition in the test with MDA-MB-231 [1] was half-maximal at 108 nM (IC50). In the test with MDA-MB-231 [2], the viability at 1 µM came to 118%.
Turning to `O=C(Nc1nc(-c2cc(C(F)(F)F)cc(C(F)(F)F)c2)cs1)c1ccccc1`, the IC50 in the test on MDA-MB-231 [1] came out at 336 nM. Further, the viability at 1 µM in the test on MDA-MB-231 [2] was determined as 85.8%.
